Active and inactive are the calls of the source. No cut-off for these calls is given here.
Key:
Type in all cases: functional
DRG neuron [1] = test: Increase in Ca2+ uptake in mouse DRG neurons at 10 ug/ml by Fura-2 dye-based fluorescence microscopy in presence of KCl relative to control
Outline: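 Mouse DRG cells plated in medium with additives and loaded with the Ca2+ dye Fura-2 AM. Compound applied at 10 μg/mL, then 25 mM KCl added. Ca2+ influx compared with control cells in the same well.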

DRG neuron [2] = test: Induction of depolarization of mouse DRG neurons at 10 ug/ml by Fura-2 dye-based fluorescence microscopy
Outline: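 Dorsal root ganglion cells were taken from mice, plated in medium with additives and loaded with Fura-2 AM. Intracellular Ca2+ was followed as the read-out while compound was applied at 10 μg/mL. This was followed by 25 mM KCl, with responses compared against control cells in the same well.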

DRG neuron [3] = test: Increase in Ca2+ uptake in mouse DRG neurons at 20 ug/ml by Fura-2 dye-based fluorescence microscopy
Outline: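 Mouse DRG cells plated in medium with additives and loaded with the Ca2+ dye Fura-2 AM. Compound applied directly at 20 μg/mL. Read-out is the fraction of cells showing a rise in Ca2+ concentration.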

SMILES	Activity (DRG neuron [1])	Activity (DRG neuron [2])	Activity (DRG neuron [3])
CC(=O)Cc1cc2c(c(O)c1C(=O)O)-c1cc3c(c(O)c1CC2)C(=O)c1c(O)cc(O)cc1[C@H]3[C@H]1c2cc(O)cc(O)c2C(=O)c2c1cc1c(c2O)CCc2cc(CC(C)=O)c(C(=O)O)c(O)c2-1 (stereo in doubt; 1b)	Active	inactive	
Cc1cc2cc(CCC(=O)O)c(O)c(O)c2c(=O)o1			Active
